Results published in ChEMBL document CHEMBL3745678, “Novel β-Carboline/Hydroxamic Acid Hybrids Targeting Both Histone Deacetylase and DNA Display High Anticancer Activity via Regulation of the p53 Signaling Pathway” (J Med Chem, 2015).
Activity calls are given as the source filed them. The calls are words filed in the database; no cut-off is given here.

Key:
HCT-116 [1] = test: Antiproliferative activity against human HCT116 cells assessed as cell death at 5 uM after 48 hrs by MTT assay; format: functional, cell-based
Procedure, shortened: (§1)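 HCT116 and rat IEC-18 cells incubated 48 h over a 0–5 µM range. Viability measured by MTT and expressed as % of control. GI50 taken from the inhibition curves; three independent experiments.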

Histone deacetylase 1 [2] = molecular target: T1, Histone deacetylase 1 (Homo sapiens, UniProt Q13547); test: Potency index, ratio of IC50 for SAHA to IC50 for test compound for inhibition of human recombinant HDAC1 using Boc-Lys (Ac)-AMC as substrate after 60 mins by fluorometric analysis
T1 sequence (Q13547 whole entry): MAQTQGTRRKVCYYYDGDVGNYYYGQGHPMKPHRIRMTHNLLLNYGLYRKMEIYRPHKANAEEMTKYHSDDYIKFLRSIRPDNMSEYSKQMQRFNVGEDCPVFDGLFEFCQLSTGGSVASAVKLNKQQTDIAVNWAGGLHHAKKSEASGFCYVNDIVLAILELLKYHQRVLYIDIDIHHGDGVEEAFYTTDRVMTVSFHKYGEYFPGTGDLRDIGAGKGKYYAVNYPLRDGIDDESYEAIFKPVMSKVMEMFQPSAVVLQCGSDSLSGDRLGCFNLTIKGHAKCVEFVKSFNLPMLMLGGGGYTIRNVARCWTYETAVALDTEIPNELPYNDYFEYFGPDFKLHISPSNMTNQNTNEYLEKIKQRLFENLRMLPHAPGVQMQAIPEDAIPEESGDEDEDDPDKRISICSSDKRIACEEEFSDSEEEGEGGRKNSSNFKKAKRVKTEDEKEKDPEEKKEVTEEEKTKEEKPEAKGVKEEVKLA
Procedure, shortened: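 Recombinant human HDAC1 and HDAC8 incubated with compound dilutions plus Boc-Lys(Ac)-AMC at 37 °C for 60 min, then developer for 30 min. Fluorescence read at ex 355/em 460 nm; activity as % of control and IC50 calculated. Ratios formed from these IC50s; three independent experiments.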

Histone deacetylase 1 [3] = molecular target: T1, Histone deacetylase 1; test: Inhibition of recombinant human HDAC1 using Boc-Lys (Ac)-AMC as substrate after 60 mins by fluorometric analysis
[4] = molecular target: T2, Histone deacetylase (Homo sapiens) (UniProt Q13547+O15379+Q9UBN7+Q92769+Q9UQL6+Q8WUI4+Q9BY41+Q96DB2+P56524+Q9UKV0+Q969S8); test: Inhibition of HDAC in human HCT116 cells assessed as increase in acetyl-histone H3 expression after 48 hrs by immunoblotting analysis; format: cell-based; conditions: HCT-116
Procedure, shortened: (§2)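 HCT116 cells treated 48 h with compound, SAHA or vehicle. Lysates probed by immunoblot for acetyl-histone H3 and acetyl-α-tubulin, with β-actin as loading control. Relative levels by densitometric scanning; means ± SD of three experiments.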

Mus musculus [5] = test: Toxicity in BALB/c mouse xenografted with human HCT116 cells assessed as body weight change at 90 mg/kg, ip measured twice per week over 22 days; format: organism-based, HCT-116; conditions: in vivo, 528 h
Mus musculus [6] = test: Acute toxicity in ICR mouse assessed as abnormal activity at 240 mg/kg, ip measured for 14 days; format: organism-based; conditions: in vivo, 336 h
Procedure, shortened: (§3)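 Female ICR mice, single intraperitoneal injection at 585.9, 468.8, […], 300 or 240 mg/kg, or vehicle control, n = 10 per group. Deaths counted at 1 h, 4 h, daily on days 1-4 and over days 5-14. Eating, drinking, body weight and activity observed for 14 days, with survival (%) taken on day 14. LD50 calculated from mortality.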

[7] = Acute toxicity in ip dosed ICR mouse measured for 14 days; format: organism-based; conditions: in vivo; procedure, shortened: as §3
[8] = molecular target: Cellular tumor antigen p53 (Homo sapiens) (UniProt P04637); test: Activation of p53 in human HCT116 cell at 0.1 to 5 uM after 12 hrs by western blot analysis; format: cell-based; conditions: HCT-116
Sequence of Cellular tumor antigen p53 (Homo sapiens) (P04637 whole entry, looked up): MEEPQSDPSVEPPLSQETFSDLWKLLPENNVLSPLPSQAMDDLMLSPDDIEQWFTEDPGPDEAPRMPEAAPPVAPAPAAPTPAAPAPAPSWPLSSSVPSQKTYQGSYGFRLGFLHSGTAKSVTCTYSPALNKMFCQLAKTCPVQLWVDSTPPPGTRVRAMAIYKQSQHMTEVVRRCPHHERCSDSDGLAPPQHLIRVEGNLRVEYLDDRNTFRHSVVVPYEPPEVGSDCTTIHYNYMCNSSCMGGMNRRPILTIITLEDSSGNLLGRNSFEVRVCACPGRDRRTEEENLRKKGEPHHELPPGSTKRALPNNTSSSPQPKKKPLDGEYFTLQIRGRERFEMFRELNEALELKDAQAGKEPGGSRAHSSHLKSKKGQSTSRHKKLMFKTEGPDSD
Procedure, shortened: (§4)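 HCT116 cells exposed 12 h to compound or vehicle, then lysed on ice in PBS with 1% NP-40, 0.5% deoxycholate, 0.1% SDS and protease inhibitors. Up to 50 µg protein run on SDS-PAGE and immunoblotted for phospho-p53 (Ser15), p53 and p21. Bands quantified by densitometry against β-actin; mean ± SD of three experiments.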

[9] = molecular target: T2, Histone deacetylase (Homo sapiens); test: Potency index, ratio of SAHA IC50 to compound IC50 for HDAC in human HeLa cell nuclear extract; format: cell-based
Procedure, shortened: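 HDAC source was HeLa nuclear extract. Incubated with compound dilutions and Boc-Lys(Ac)-AMC substrate for 60 min at 37 °C, then lysine developer added for 30 min. Fluorescence read at ex 355/em 460 nm, activity expressed as % of control and IC50 fitted. Index = SAHA IC50 ÷ compound IC50.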

HCT-116 [10] = test: Induction of DNA damage in human HCT116 cells assessed as histone H2AX phosphorylation at S139 at 1 to 5 uM after 12 hrs by western blot analysis; format: functional, cell-based
Procedure, shortened: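 DNA-damage marker. HCT116 cells treated 12 h with compound or vehicle. Lysates immunoblotted with anti-H2AX S139ph, and β-actin served as the control. Relative levels were obtained by densitometric scanning; means ± SD of three separate experiments.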

[11] = Acute toxicity in ICR mouse assessed as survival rate at 468.8 mg/kg, ip measured on day 14; format: organism-based; conditions: in vivo; procedure, shortened: as §3
HCT-116 [12] = test: Induction of apoptosis in human HCT116 cells after 48 hrs by annexin V-FITC/propidium iodide staining-based flow cytometric analysis; format: functional, cell-based
Procedure, shortened: (§5)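 HCT116 cells cultured overnight, then exposed in triplicate for 48 h to 0.1, 1.0 or 5.0 µM, SAHA 5.0 µM or vehicle. Stained with FITC-Annexin V/PI for 15 min at room temperature.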

SW480 = test: Antiproliferative activity against human SW480 cells assessed as cell viability after 48 hrs by MTT assay; format: functional, cell-based; conditions: SW480, 48 h
[13] = molecular target: T2, Histone deacetylase (Homo sapiens); test: Inhibition of HDAC in human HCT116 cells assessed as increase in acetyl-alpha-tubulin expression after 48 hrs by immunoblotting analysis; format: cell-based; conditions: HCT-116; procedure, shortened: as §2
[14] = Acute toxicity in ICR mouse assessed as survival rate at 375 mg/kg, ip measured on day 14; format: organism-based; conditions: in vivo; procedure, shortened: as §3
[15] = Antitumor activity against human HCT116 cells xenografted in BALB/c mouse assessed as tumor weight at 90 mg/kg, po measured twice per week over 22 days (reference value: 1.38 +/- 0.13 g); format: functional, HCT-116
Mus musculus [16] = test: Acute toxicity in ICR mouse assessed as death at 240 to 300 mg/kg, ip measured after 5 to 14 days; format: organism-based; conditions: in vivo; procedure, shortened: as §3
HCT-116 [17] = test: Induction of apoptosis in human HCT116 cells at 1 uM after 48 hrs by annexin V-FITC/propidium iodide staining-based flow cytometric analysis; format: functional; procedure, shortened: as §5
Mus musculus [18] = test: Acute toxicity in ICR mouse assessed as abnormality in drinking at 240 mg/kg, ip measured for 14 days; format: organism-based; conditions: in vivo, 336 h; procedure, shortened: as §3
[19] = molecular target: Cellular tumor antigen p53 (Homo sapiens) (UniProt P04637); test: Induction of p53 activation in human HCT116 cells assessed as upregulation of p21 expression at 0.1 to 5 uM after 12 hrs by western blot analysis; format: cell-based; conditions: HCT-116; procedure, shortened: as §4
[20] = Cytotoxicity against rat IEC-18 cells assessed as survival after 48 hrs by MTT assay; format: cell-based; procedure, shortened: as §1
Mus musculus [21] = test: Acute toxicity in ICR mouse assessed as death at 240 mg/kg, ip measured for 14 days; format: organism-based; conditions: in vivo, 336 h; procedure, shortened: as §3
Mus musculus [22] = test: Acute toxicity in ICR mouse assessed as death at 240 to 375 mg/kg, ip measured after 4 hrs; format: organism-based; conditions: in vivo; procedure, shortened: as §3
Mus musculus [23] = test: Acute toxicity in ICR mouse assessed as death at 240 to 585.9 mg/kg, ip measured after 1 hr; format: organism-based; conditions: in vivo; procedure, shortened: as §3
[24] = Acute toxicity in ICR mouse assessed as survival rate at 240 mg/kg, ip measured on day 14; format: organism-based; conditions: in vivo; procedure, shortened: as §3
HCT-116 [25] = test: Induction of apoptosis in human HCT116 cells at 0.1 uM after 48 hrs by annexin V-FITC/propidium iodide staining-based flow cytometric analysis; format: functional; procedure, shortened: as §5
Mus musculus [26] = test: Acute toxicity in ICR mouse assessed as death at 468.8 mg/kg, ip measured after 5 to 14 days; format: organism-based; conditions: in vivo; procedure, shortened: as §3

For `COc1ccc(-c2nc(NC(=O)NCCCC(=O)NO)cc3c2[nH]c2ccccc23)cc1`, the Activity (HCT-116 [1]) was “Active”, the Ratio IC50 (Histone deacetylase 1 [2]) was 7 and the IC50 (Histone deacetylase 1 [3]) was 0.026 µM. The inhibition [4] was “Dose-dependent effect”, the Activity (Mus musculus [5]) was “Non-toxic” and the Activity (Mus musculus [6]) was “Non-toxic”. For the same molecule, the LD50 at 336 h [7] was 472 mg/kg, the Activity [8] was “Active” and the Ratio IC50 [9] was 2. For the same molecule, the Activity (HCT-116 [10]) was “Active”, the survival at 14 day [11] was 50% and the Activity (HCT-116 [12]) was “Dose-dependent effect”. The IC50 (SW480) was 1.16 µM, the inhibition [13] was “Dose-dependent effect” and the survival at 14 day [14] was 70%. The Activity [15] was 0.53 g, the Activity (Mus musculus [16]) was “Non-toxic” and the Activity (HCT-116 [17]) was 41.3%. The Activity (Mus musculus [18]) was “Non-toxic”, the Activity [19] was “Active” and the GI50 at 48 h [20] was 5.46 µM. For the same molecule, the Activity (Mus musculus [21]) was “Non-toxic”, the Activity (Mus musculus [22]) was “Non-toxic” and the Activity (Mus musculus [23]) was “Non-toxic”. For the same molecule, the survival at 14 day [24] was 100%, the Activity (HCT-116 [25]) was 21.6% and the Activity (Mus musculus [26]) was “Non-toxic”.
